Measurements: article PMC8521277 (The EMBO Journal, 2021)

Legend:
HeLa cells [1] = experiment: Localization of SL biosynthetic enzymes after Brefeldin A, immunofluorescence; type: cell-based, human; conditions: BFA 5 μg/ml, 30 min; SMS1 also in punctate structures
HeLa cells [2] = experiment: [3H]-sphingosine pulse-chase assay after expression of GCS constructs; type: cell-based, human; conditions: 8 h chase, two independent experiments; for increase in GSL production: transfected construct 16 h
How it was run: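 HeLa cells were transfected with GCS constructs for 16 h, with non-transfected cells run alongside. Cells were pulse-labelled for 2 h with [3H]-sphingosine (final 0.1 μCi/ml) in serum-free DMEM with 1% fatty-acid-free BSA, then chased 8 h in complete medium with or without BFA (5 μg/ml). Lipids were extracted and resolved by HPTLC (chloroform/methanol/water 65:25:4). Total GSL radioactivity is given as fold change versus control, mean ± SD of two experiments, with Student's t-test.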

[3] = molecular target: GRASP domain of GRASP55 (recombinant protein used for ITC); experiment: ITC
endogenous GRASP55 = type: binding, human; conditions: HA-tagged enzymes, WI-26 fibroblasts, anti-HA IP
GRASP55‐GFP = experiment: Co-immunoprecipitation of HA-tagged enzymes with GRASP55-GFP in HeLa cells; type: binding, human; conditions: anti-GFP IP, anti-HA blot
How it was run: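 HeLa cells were co-transfected with HA-tagged GCS, LCS, GM3S or Gb3S plus GRASP55-GFP. Cells were lysed and immunoprecipitated with anti-GFP antibody or control IgG. Interaction was read by Western blotting with anti-HA antibody.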

Row | Molecule | co-immunoprecipitation with endogenous GRASP55 (in words) (endogenous GRASP55) | co-immunoprecipitation with GRASP55-GFP (in words) (GRASP55‐GFP) | other results
1 | C[C@H]1CCC/C=C/[C@@H]2C[C@H](O)C[C@H]2[C@H](O)/C=C/C(=O)O1 [Brefeldin A, reference compound] | – | – | localization of SL biosynthetic enzymes (in words) (HeLa cells [1]): translocation of the enzymes back into the ER; effect on differences in GSL production between GCS constructs (in words) (HeLa cells [2]; BFA 5 μg/ml): neutralized these differences
2 | GCS C-terminal cytosolic tail peptide (biotinylated, WT) | – | – | Kd [3]: 2000 nM
3 | GCS‐Δ3C (protein, left off: HA (9aa), internal (between the two Gly residues of DPTISWRTGRYRLRCGGTAEEI), kept) MALLDLALEGMAVFGFVLFLVLWLMHFMAIIYTRLHLNKKATDKQPYSKLPGVSLLKPLKGVDPNLINNLETFFELDYPKYEVLLCVQDHDDPAIDVCKKLLGKYPNVDARLFIGGKKVGINPKINNLMPGYEVAKYDLIWICDSGIRVIPDTLTDMVNQMTEKVGLVHGLPYVADRQGFAATLEQVYFGTSHPRYYISANVTGFKCVTGMSCLMRKDVLDQAGGLIAFAQYIAEDYFMAKAIADRGWRFAMSTQVAMQNSGSYSISQFQSRMIRWTKLRINMLPATIICEPISECFVASLIIGWAAHHVFRWDIMVFFMCHCLAWFIFDYIQLRGVQGGTLCFSKLDYAVAWFIRESMTIYIFLSALWDPTISWRTGRYRLRCGGTAEEI | impaired the interaction | – | –
4 | GCS: GlcCer synthase, full‐length, expressed in cells (protein, left off: HA (9aa), internal (between the two Gly residues of DPTISWRTGRYRLRCGGTAEEILDV), kept) MALLDLALEGMAVFGFVLFLVLWLMHFMAIIYTRLHLNKKATDKQPYSKLPGVSLLKPLKGVDPNLINNLETFFELDYPKYEVLLCVQDHDDPAIDVCKKLLGKYPNVDARLFIGGKKVGINPKINNLMPGYEVAKYDLIWICDSGIRVIPDTLTDMVNQMTEKVGLVHGLPYVADRQGFAATLEQVYFGTSHPRYYISANVTGFKCVTGMSCLMRKDVLDQAGGLIAFAQYIAEDYFMAKAIADRGWRFAMSTQVAMQNSGSYSISQFQSRMIRWTKLRINMLPATIICEPISECFVASLIIGWAAHHVFRWDIMVFFMCHCLAWFIFDYIQLRGVQGGTLCFSKLDYAVAWFIRESMTIYIFLSALWDPTISWRTGRYRLRCGGTAEEILDV | interaction of GCS and LCS with endogenous GRASP55 was also observed | co‐immunoprecipitated with GRASP55‐GFP | –
5 | GCS‐HAN: GCS with a HA‐tag in the N‐terminal tail (protein, UniProt Q16739 1-394, looked up, HA tag in N-terminal tail) Ceramide glucosyltransferase: MALLDLALEGMAVFGFVLFLVLWLMHFMAIIYTRLHLNKKATDKQPYSKLPGVSLLKPLKGVDPNLINNLETFFELDYPKYEVLLCVQDHDDPAIDVCKKLLGKYPNVDARLFIGGKKVGINPKINNLMPGYEVAKYDLIWICDSGIRVIPDTLTDMVNQMTEKVGLVHGLPYVADRQGFAATLEQVYFGTSHPRYYISANVTGFKCVTGMSCLMRKDVLDQAGGLIAFAQYIAEDYFMAKAIADRGWRFAMSTQVAMQNSGSYSISQFQSRMIRWTKLRINMLPATIICEPISECFVASLIIGWAAHHVFRWDIMVFFMCHCLAWFIFDYIQLRGVQGGTLCFSKLDYAVAWFIRESMTIYIFLSALWDPTISWRTGRYRLRCGGTAEEILDV | – | – | increase in GSL production (HeLa cells [2]): 2.6 fold
6 | GCS‐HAC: GCS with a HA‐tag at the C‐terminus (protein, UniProt Q16739 1-394, looked up, C-terminal HA tag) Ceramide glucosyltransferase: MALLDLALEGMAVFGFVLFLVLWLMHFMAIIYTRLHLNKKATDKQPYSKLPGVSLLKPLKGVDPNLINNLETFFELDYPKYEVLLCVQDHDDPAIDVCKKLLGKYPNVDARLFIGGKKVGINPKINNLMPGYEVAKYDLIWICDSGIRVIPDTLTDMVNQMTEKVGLVHGLPYVADRQGFAATLEQVYFGTSHPRYYISANVTGFKCVTGMSCLMRKDVLDQAGGLIAFAQYIAEDYFMAKAIADRGWRFAMSTQVAMQNSGSYSISQFQSRMIRWTKLRINMLPATIICEPISECFVASLIIGWAAHHVFRWDIMVFFMCHCLAWFIFDYIQLRGVQGGTLCFSKLDYAVAWFIRESMTIYIFLSALWDPTISWRTGRYRLRCGGTAEEILDV | – | – | increase in GSL production (HeLa cells [2]): 2.3 fold
7 | Gb3S: Gb3 synthase, expressed in cells (protein, left off: HA, end not stated, kept) MSKPPDLLLRLLRGAPRQRVCTLFIIGFKFTFFVSIMIYWHVVGEPKEKGQLYNLPAEIPCPTLTPPTPPSHGPTPGNIFFLETSDRTNPNFLFMCSVESAARTHPESHVLVLMKGLPGGNASLPRHLGISLLSCFPNVQMLPLDLRELFRDTPLADWYAAVQGRWEPYLLPVLSDASRIALMWKFGGIYLDTDFIVLKNLRNLTNVLGTQSRYVLNGAFLAFERRHEFMALCMRDFVDHYNGWIWGHQGPQLLTRVFKKWCSIRSLAESRACRGVTTLPPEAFYPIPWQDWKKYFEDINPEELPRLLSATYAVHVWNKKSQGTRFEATSRALLAQLHARYCPTTHEAMKMYL | – | do not interact | –
8 | LCS: LacCer synthase, expressed in cells (protein, left off: HA, end not stated, kept) MRARRGLLRLPRRSLLAALFFFSLSSSLLYFVYVAPGIVNTYLFMMQAQGILIRDNVRTIGAQVYEQVLRSAYAKRNSSVNDSDYPLDLNHSETFLQTTTFLPEDFTYFANHTCPERLPSMKGPIDINMSEIGMDYIHELFSKDPTIKLGGHWKPSDCMPRWKVAILIPFRNRHEHLPVLFRHLLPMLQRQRLQFAFYVVEQVGTQPFNRAMLFNVGFQEAMKDLDWDCLIFHDVDHIPESDRNYYGCGQMPRHFATKLDKYMYLLPYTEFFGGVSGLTVEQFRKINGFPNAFWGWGGEDDDLWNRVQNAGYSVSRPEGDTGKYKSIPHHHRGEVQFLGRYALLRKSKERQGLDGLNNLNYFANITYDALYKNITVNLTPELAQVNEY | interaction of GCS and LCS with endogenous GRASP55 was also observed | co‐immunoprecipitated with GRASP55‐GFP | –
9 | GM3S: GM3 synthase, expressed in cells (protein, left off: HA, end not stated, kept) MRTKAAGCAERRPLQPRTEAAAAPAGRAMPSEYTYVKLRSDCSRPSLQWYTRAQSKMRRPSLLLKDILKCTLLVFGVWILYILKLNYTTEECDMKKMHYVDPDHVKRAQKYAQQVLQKECRPKFAKTSMALLFEHRYSVDLLPFVQKAPKDSEAESKYDPPFGFRKFSSKVQTLLELLPEHDLPEHLKAKTCRRCVVIGSGGILHGLELGHTLNQFDVVIRLNSAPVEGYSEHVGNKTTIRMTYPEGAPLSDLEYYSNDLFVAVLFKSVDFNWLQAMVKKETLPFWVRLFFWKQVAEKIPLQPKHFRILNPVIIKETAFDILQYSEPQSRFWGRDKNVPTIGVIAVVLATHLCDEVSLAGFGYDLNQPRTPLHYFDSQCMAAMNFQTMHNVTTETKFLLKLVKEGVVKDLSGGIDREF | – | do not interact | –
